Test results from ChEMBL document CHEMBL1127691, “Discovery, synthesis, and bioactivity of bis(heteroaryl)piperazines. 1. A novel class of non-nucleoside HIV-1 reverse transcriptase inhibitors” (J Med Chem, 1994).
pEC50: −log10 of the molar value.

Experiments:
[1] = (§1) Effective antiviral dose required to block the spread of HIV-1D34 infection in human peripheral blood mononuclear cells; type: functional; settings: read-out: ED50 (the source's name)
Method in brief: (§2)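 PBMC (1 × 10^6 cells) infected with HIV-1 D34 inoculum containing 1 ng p24, cultured at 37 °C in 5% CO2. Replication read as supernatant p24 at day 4. ED50 = 50% effective antiviral dose, estimated in some cases.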

[2] = Tested for the drug concentration required to decrease […] infected human peripheral blood mononuclear cell viability compared to uninfected controls; type: functional
Method in brief: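 Uninfected and HIV-1 D34-infected PBMC at 37 °C, 5% CO2. Viability taken from mitogen-stimulated cell proliferation. CC50 is the concentration lowering viability relative to uninfected controls; mostly estimated.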

[3] = biological target: Human immunodeficiency virus type 1 reverse transcriptase (Human immunodeficiency virus 1) (UniProt Q72547); experiment: In vitro inhibitory activity against HIV-1 reverse transcriptase at 100 uM
Method in brief: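 Recombinant HIV-1 RT (p51/p66 heterodimer, 90–95% pure, 0.0274 μM) with poly(rA) 10 μg/mL and (dT)10 primer 5 μg/mL; 8 μM α-35S-dTTP, 50 mM Tris-HCl pH 8.3, 10 mM MgCl2, 60 mM NaCl, 20 mM DTT, 0.05% NP-40. 37 °C, 15 min; TCA-precipitated label counted on filters. Percent inhibition at 100 μM, mean of at least two determinations.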

[4] = system: Human immunodeficiency virus 1; experiment: as §1; type: functional; settings: read-out: ED50 (the source's name); method in brief: as §2
[5] = system: MT2; experiment: Tested for the drug concentration required to decrease HIV-1IIIb infected MT-2 cell viability compared to uninfected controls; type: functional; settings: Homo sapiens
Method in brief: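 MT-2 cells with HIV-1 IIIb (MOI 0.001), 4-day culture. Viability by trypan blue exclusion. CC50 is the concentration lowering viability relative to uninfected controls; mostly estimated.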

[6] = system: MT2; experiment: Effective antiviral dose required to block the spread of HIV-1 IIIb infection in MT-2 cells by monitoring the formation of syncytia.; type: functional; settings: Homo sapiens, read-out: ED50 (the source's name)
Method in brief: (§3)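 MT-2 cells infected with HIV-1 IIIb at MOI 0.001, held at 37 °C in 5% CO2. Syncytium formation scored 4 days post-infection, at peak cytopathic effect. ED50 is the dose giving 50% reduction in syncytia; some values were estimated, and ">" means 50% was not reached at the top concentration.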

[7] = Selective index is the ratio of inhibitory concentrations of cellular DNA polymerase alpha to HIV-1 reverse transcriptase
Method in brief: (§4)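 Index = IC50 for cellular DNA polymerase α or δ divided by IC50 for HIV-1 RT. RT IC50 measured with recombinant RT and poly(rA):oligo(dT)10 template:primer.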

[8] = Selective index is the ratio of inhibitory concentrations of cellular DNA polymerase delta to HIV-1 reverse transcriptase; method in brief: as §4
[9] = system: MT2; experiment: Effective antiviral dose required to block the spread of HIV-1 IIIb infection in MT-2 cells by monitoring the formation of syncytia; type: functional; settings: Homo sapiens, read-out: ED50 (the source's name); method in brief: as §3

CCNc1ccccc1N1CCN(C(=O)c2cc(C)c(OC)c(C)c2)CC1
pEC50 [1]: < 6.00
CC50 [2]: ~10 µM
inhibition [3]: 21%

CCNc1cccnc1N1CCN(Cc2cc(C)c(OC)c(C)c2)CC1
pEC50 [4]: 6.00
CC50 [5]: 15 µM
pEC50 [6]: 5.70
CC50 [2]: > 10 µM
inhibition [3]: 73%
Selectivity index [7]: 30
Selectivity index [8]: > 60

CC(C)(C)Nc1cccnc1N1CCN(C(=O)c2cc3ccccc3[nH]2)CC1
pEC50 [4]: 8.00
CC50 [5]: > 2.4 µM
pEC50 [9]: 6.70
CC50 [2]: 10 µM
inhibition [3]: 89%
Selectivity index [7]: 225
Selectivity index [8]: 2500

CC(C)Nc1cccnc1N1CCN(C(=O)c2cc3ccccc3[nH]2)CC1
pEC50 [4]: 9.00
CC50 [5]: > 27 µM
pEC50 [9]: 6.52
CC50 [2]: > 10 µM
inhibition [3]: 96%
Selectivity index [7]: 1100
Selectivity index [8]: 10000

CCNc1cccnc1N1CCN(C(=O)c2cc3ccccc3[nH]2)CC1
pEC50 [4]: 8.00
CC50 [5]: > 30 µM
pEC50 [9]: 6.52
CC50 [2]: > 10 µM
Selectivity index [7]: 1500
Selectivity index [8]: 2800

CC(C)Nc1cccnc1N1CCN(C(=O)c2cc3cc(F)ccc3[nH]2)CC1
pEC50 [4]: 8.52
CC50 [5]: > 26 µM
pEC50 [9]: 6.52
inhibition [3]: 96%
Selectivity index [7]: 810
Selectivity index [8]: 10000

COc1ccc2[nH]c(C(=O)N3CCN(c4ncccc4NC(C)(C)C)CC3)cc2c1
pEC50 [4]: 8.00
CC50 [5]: > 22 µM
pEC50 [9]: 6.66
inhibition [3]: 86%
Selectivity index [7]: > 83
Selectivity index [8]: > 83
